According to ChEMBL document CHEMBL1208769, “Anti-T. cruzi activities and QSAR studies of 3-arylquinoxaline-2-carbonitrile di-N-oxides” (Bioorg Med Chem Lett, 2010):

Experiments:
Trypanosoma cruzi [1] = assay: Antitrypanosomal activity against Trypanosoma cruzi Tulahuen 2 epimastigotes; type: functional, organism-based
[2] = Octanol-water partition coefficient of the compound; type: physicochemical
Trypanosoma cruzi [3] = assay: Antitrypanosomal activity against Trypanosoma cruzi Tulahuen 2 epimastigotes assessed as inhibition of parasite growth at 25 uM relative to control; type: functional; conditions: read-out: GI
How it was run: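 Epimastigotes of T. cruzi Tulahuen 2 strain exposed to compound at 25 µM. Growth inhibition is given as percentage relative to untreated parasites. Values are means of three separate experiments, SD under 10%.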

| Compound | IC50 (Trypanosoma cruzi [1]) [µM] | logP [2] | inhibition of growth at 25 µM (Trypanosoma cruzi [3]) [%] |
| --- | --- | --- | --- |
| COc1ccc2c(c1)[n+]([O-])c(C#N)c(-c1cccs1)[n+]2[O-] | 14.3 | 1.11 | 109 |
| N#Cc1c(-c2ccccc2)[n+]([O-])c2cc(F)c(F)cc2[n+]1[O-] | 15.3 | 2.62 | 81.1 |
| N#Cc1c(-c2ccc(F)cc2)[n+]([O-])c2cc(F)c(F)cc2[n+]1[O-] | 36.6 | 2.74 | 29.4 |
| N#Cc1c(-c2ccc(Cl)cc2)[n+]([O-])c2cc(F)c(F)cc2[n+]1[O-] | 11.3 | 2.87 | 80.9 |
| Cc1ccc(-c2c(C#N)[n+]([O-])c3cc(F)c(F)cc3[n+]2[O-])cc1 | 14.6 | 2.87 | 86.2 |
| COc1ccc(-c2c(C#N)[n+]([O-])c3cc(F)c(F)cc3[n+]2[O-])cc1 | 12.1 | 2.09 | 91.6 |
| N#Cc1c(-c2ccc(OC(F)(F)F)cc2)[n+]([O-])c2cc(F)c(F)cc2[n+]1[O-] | 9.9 | 2.45 | 74.4 |
| N#Cc1c(-c2ccco2)[n+]([O-])c2cc(F)c(F)cc2[n+]1[O-] | 13.1 | 1.38 | 70.7 |
| N#Cc1c(-c2ccco2)[n+]([O-])c2cc(Cl)c(Cl)cc2[n+]1[O-] | 13.1 | 1.64 | 67 |
| Cc1cc2c(cc1C)[n+]([O-])c(-c1ccco1)c(C#N)[n+]2[O-] | 20.1 | 1.1 | 64.7 |
| N#Cc1c(-c2cccs2)[n+]([O-])c2cc(F)c(F)cc2[n+]1[O-] | 10.4 | 2.15 | 82.9 |
| N#Cc1c(-c2cccs2)[n+]([O-])c2cc(Cl)c(Cl)cc2[n+]1[O-] | 10.4 | 2.41 | 78.5 |
| Cc1cc2c(cc1C)[n+]([O-])c(-c1cccs1)c(C#N)[n+]2[O-] | 16.7 | 1.87 | 84.8 |
| COc1ccccc1N1CCN(c2c(C#N)[n+]([O-])c3cc(Cl)ccc3[n+]2[O-])CC1 | 6.5 | 1.91 | 100 |
| N#Cc1c(N2CCN(c3cccc(C(F)(F)F)c3)CC2)[n+]([O-])c2ccc(Cl)cc2[n+]1[O-] | 6.7 | 2.99 | 94 |
| N#Cc1c(NC(=O)c2ccco2)[n+]([O-])c2cc(F)c(F)cc2[n+]1[O-] | 19.2 | 0.868 | 53.1 |
| N#Cc1c(NC(=O)c2cccs2)[n+]([O-])c2cc(F)c(F)cc2[n+]1[O-] | 10.8 | 1.62 | 92.4 |
| COc1ccc(-c2c(C#N)[n+]([O-])c3cc(C)c(C)cc3[n+]2[O-])cc1 | 18.3 | 2.06 | 100 |
| Cc1cc2c(cc1C)[n+]([O-])c(-c1ccccc1)c(C#N)[n+]2[O-] | 22.1 | 2.33 | 97.4 |
| N#Cc1c(-c2ccccc2)[n+]([O-])c2cc(Cl)c(Cl)cc2[n+]1[O-] | 15.3 | 2.87 | 90 |
| Cc1ccc(-c2c(C#N)[n+]([O-])c3cc(Cl)c(Cl)cc3[n+]2[O-])cc1 | 14.6 | 3.1 | 95.6 |
| Cc1cc2c(cc1C)[n+]([O-])c(-c1ccc(F)cc1)c(C#N)[n+]2[O-] | 16.4 | 2.72 | 92.5 |
| N#Cc1c(-c2ccc(Cl)cc2)[n+]([O-])c2cc(Cl)c(Cl)cc2[n+]1[O-] | 13.8 | 3.1 | 89.8 |
| Cc1ccc(-c2c(C#N)[n+]([O-])c3cc(C)c(C)cc3[n+]2[O-])cc1 | 21.2 | 2.57 | 98.2 |
| N#Cc1c(-c2ccc(F)cc2)[n+]([O-])c2cc(Cl)c(Cl)cc2[n+]1[O-] | 11.3 | 2.98 | 85.3 |
| COc1ccc(-c2c(C#N)[n+]([O-])c3cc(Cl)c(Cl)cc3[n+]2[O-])cc1 | 29 | 2.33 | 42.7 |
| Cc1ccc2c(c1)[n+]([O-])c(C#N)c(-c1ccc(OC(F)(F)F)cc1)[n+]2[O-] | 10.7 | 2.18 | 75.1 |
| Cc1cc2c(cc1C)[n+]([O-])c(-c1ccc(OC(F)(F)F)cc1)c(C#N)[n+]2[O-] | 10.6 | 2.41 | 79.8 |
| Cc1cc2c(cc1C)[n+]([O-])c(-c1ccc(Cl)cc1)c(C#N)[n+]2[O-] | 16.4 | 2.83 | 98.7 |
| N#Cc1c(-c2ccc(OC(F)(F)F)cc2)[n+]([O-])c2cc(Cl)c(Cl)cc2[n+]1[O-] | 7.2 | 2.68 | 82 |
